# Source: paper PMC5590686 (Drug Design, Development and Therapy, 2017)
# Columns and labels:
# [1] = system: Calu-3 cells; details: Calu-3 monolayer, cited from earlier work
# [2] = system: P-gp; assay: Rho 123 efflux/accumulation by flow cytometry; format: cell-based, rat; details: puerarin 50, peoniflorin 20, menthol 25 μg/mL
# [3] = system: TJ proteins ZO-1, claudin-1, F-actin; assay: Immunofluorescence of TJ proteins in RNECs; format: cell-based, rat; details: 3 h; puerarin 50, peoniflorin 20, menthol 25 μg/mL
# How it was run: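 Monolayers grown on PET Transwell membranes (5×10^5 cells/cm2) were exposed to compound media for 3 h at 37°C. They were fixed in cold 4% paraformaldehyde for 30 min and blocked 1 h in goat serum. Anti-ZO-1 or anti-claudin-1 (1:100) was applied overnight at 4°C, then TRITC/FITC secondaries; F-actin was stained with phalloidin (1:150, 30 min, RT), with DAPI counterstain. Fluorescence/confocal imaging used identical settings; AOD = IntDen/Area, expressed as percentage.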
# [4] = rats, cited from earlier work
# [5] = Bidirectional transport of puerarin across RNEC monolayers; format: in vitro ADME; details: Sprague Dawley, rat
# How it was run: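 RNECs from a male Sprague Dawley rat nasal epithelium, passage 2–3, were seeded at 5×10^5 cells/cm2 on collagen-coated 0.4-μm PET Transwell membranes and grown 3 days at air interface until TEER >500 Ω·cm2. Monolayers were HBSS-washed and equilibrated 30 min at 37°C. Drug was dosed apical or basolateral with shaking at 37°C, receiver sampled 30–180 min, and quantified by C18 HPLC-UV at 250 nm. Papp = regression dQ/dt over donor C and area; ER calculated from both directions.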
Compound,effect of coadministration on Papp of puerarin [1],effect on P-gp function (Rho 123 retention) [2],"immunostaining / AOD of ZO-1, claudin-1 and F-actin versus control [3]",Papp of puerarin bidirectional transport ([1]; both directions),efflux ratio (ER) [1],ability of puerarin to target the brain via intranasal administration ([4]; intranasal versus injection and oral),"bioavailability of puerarin following intranasal administration ([4]; intranasal versus oral, plasma and brain by HPLC)",Papp A→B at 180 min [5],Papp B→A at 180 min [5],Papp at 180 min [5],efflux ratio at 180 min [5]
CC1CCC(C(C)C)C(O)C1 (centres unmarked) [menthol],significantly (P<0.05) improved,inhibited the function of P-gp,weaker than that of the control group,,,,,,,,
C[C@@]12C[C@@]3(O)O[C@@H](O1)[C@]1(COC(=O)c4ccccc4)[C@H]3C[C@@]12O[C@@H]1O[C@H](CO)[C@@H](O)[C@H](O)[C@H]1O [peoniflorin],remained unaltered,inhibited the function of P-gp,,,,,,,,,
"O=c1c(-c2ccc(O)cc2)coc2c([C@@H]3O[C@H](CO)[C@@H](O)[C@H](O)[C@H]3O)c(O)ccc12 [puerarin, Puerarin]",,inhibited the function of P-gp,,< 15 nm/s,< 1.5,higher than that with injection and oral administration,significantly higher than that of oral administration,12.7 to 13.1 nm/s,13.5 to 14.1 nm/s,< 15 nm/s,< 2
